Results from different studies.
Each line is one published result; the experiments were not run side by side.
Target: Cytochrome P450 2D6 (CYP2D6, Homo sapiens, UniProt P10635)

SMILES	assay	system	setting	quantity	result
CCc1cc(/C(C)=N/OCc2ccc(C3CCCCC3)c(C(F)(F)F)c2)ccc1CN1CC(C(=O)O)C1	enzyme activity, inhibitor	human, liver microsomes	200 µM, 20 min	inhibition	17.4%
Cc1ccc(C(=O)N2CCOC[C@H]2Cc2cccc(-n3nccn3)c2)c(-n2nccn2)c1	enzyme activity, inhibitor	human, liver microsomes	100 µM	inhibition	33%
Cc1cccc(F)c1N1CCC(N2Cc3cn(CC(C)(F)F)nc3N(Cc3ccccc3C(F)(F)F)C2=O)CC1	enzyme activity, inhibitor	human, liver microsomes		IC50	> 10 µM
CN(Cc1cnc2nc(N)nc(N)c2n1)c1ccc(C(=O)N2CCCCC2)cc1	enzyme activity, inhibitor, luciferase		10 µM	inhibition	-23.3%
C[C@H]1C[C@@H](N2C(=N)N[C@](C)(c3cccc(NC(=O)c4cccc(C#N)c4)c3Cl)CC2=O)CCO1	enzyme activity, inhibitor	human, liver microsomes	20 µM, 15 min	inhibition	45%
O=C(N[C@H](Cc1c[nH]c2ccccc12)C(=O)Nc1ccncc1)c1ccc(-c2cc(F)ccc2F)cc1F	enzyme activity, inhibitor	human, liver microsomes	1 µM	inhibition	47%
CCN(Cc1cnc2nc(N)nc(N)c2n1)c1ccc(C(=O)N2CCC(C(=O)OC)CC2)cc1	enzyme activity, inhibitor, luciferase		10 µM	inhibition	-20%
Cc1nc2c([nH]1)c(=O)n(C)c(=O)n2Cc1ccco1	enzyme activity, inhibitor	human, liver microsomes	40 µM	inhibition	-35%
Nc1nc(N)c2nc(CNc3cccc4ccccc34)cnc2n1	enzyme activity, inhibitor, luciferase		10 µM	inhibition	102%
CC(=O)c1cccc(OCc2cc(C(=O)N(C)[C@@H](C)c3ccccn3)no2)c1	enzyme activity, inhibitor	human, liver microsomes		IC50	> 30 µM
Nc1ccc(S(=O)(=O)Nc2ccnn2-c2ccccc2)cc1	enzyme activity, inhibitor	human, liver microsomes	10 µM	inhibition	-23%
COCCc1ccc(OCC(O)CNC(C)C)cc1 (centres unmarked)		human, plasma	oral, 100 mg, single dose, healthy volunteers	AUC(0-inf)	770 ng·h/mL
NC(=O)C1CCN(C(=O)Cc2ccc(N(CCCO)Cc3cnc4nc(N)nc(N)c4n3)cc2)CC1	enzyme activity, inhibitor, luciferase		10 µM	inhibition	-15.4%
C=C[C@H]1C[N@@]2CC[C@H]1C[C@@H]2[C@@H](O)c1ccnc2ccc(OC)cc12	enzyme activity, inhibitor	human, liver microsomes	1 µM	inhibition	80.8%
CC1(CO)C(O[C@@H]2O[C@H](C(=O)O)[C@@H](O)[C@H](O)[C@H]2O)CC[C@@]2(C)C1CC[C@]1(C)C2CC=C2[C@H]3CC(C)(C)[C@H](O)[C@@H](O)[C@]3(CO)[C@H](O)C[C@]21C (some centres unmarked)	enzyme activity, inhibitor, mass spectrometry	human, liver microsomes		IC50	> 90 µg/mL
C=CC(=O)Nc1cc(Nc2nccc(Nc3cc(Cl)c(F)cc3C(C)(C)O)n2)c(OC)cc1N1CC[C@@H](N(C)C)C1	enzyme activity, inhibitor	human, liver microsomes	10 µM	inhibition	< 20%
NC(=O)C1CCCN1C(=O)Cc1ccc(N(CCCO)Cc2cnc3nc(N)nc(N)c3n2)cc1 (centres unmarked)	enzyme activity, inhibitor, luciferase		10 µM	inhibition	-13.9%
